Blank lines part the entries; values can stand above or below the molecule they belong to. Active and inactive are the calls of the source. No cut-off for these calls is given here.
How the values were obtained:
[1] = system: L5178Y; assay: Antiproliferative activity against mouse L5178Y cells after 24 hrs by MTT assay; assay type: functional, cell-based
Summary of the method: (§1)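 Microplate MTT proliferation read-out, scored against untreated controls; each experiment run in triplicate.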

[2] = system: K562; assay: Antiproliferative activity against human K562 cells after 24 hrs by MTT assay; assay type: functional, cell-based; summary of the method: as §1
[3] = system: A2780; assay: Antiproliferative activity against human A2780 cells after 24 hrs by MTT assay; assay type: functional, cell-based; summary of the method: as §1
[4] = system: A2780; assay: Antiproliferative activity against human cisplatin resistant A2780 cells after 24 hrs by MTT assay; assay type: functional, cell-based; summary of the method: as §1
[5] = system: HUVEC; assay: Inhibition of VEGF-A induced HUVEC cell sprouting after 24 hrs by angiogenesis assay; assay type: functional, cell-based; conditions: Homo sapiens
Summary of the method: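 HUVEC spheroids (500 cells, formed overnight in hanging drops) embedded in collagen gel. Compound plus VEGF-A (25 ng/mL final) added after 30 min; 37 °C for 24 h, then paraformaldehyde fixation. Mean cumulative sprout length of 10 random spheroids per point; seven concentrations, 10 µM to 10 nM, in singlicate for IC50.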

[6] = biological target: RAC-alpha serine/threonine-protein kinase (Homo sapiens, UniProt P31749); assay: Inhibition of recombinant AKT1 assessed as 33Pi incorporation after 60 mins by scintillation counting
Summary of the method: (§2)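 Recombinant kinase with GSK3(14-27) substrate in 70 mM HEPES-NaOH pH 7.5, 3 mM MgCl2, 3 mM MnCl2, Na-orthovanadate, 1.2 mM DTT, PEG, 1 µM [γ-33P]-ATP. Incubated 30 °C, 60 min, stopped with 2% H3PO4, washed with 0.9% NaCl, 33Pi counted. IC50 from residual activity over 10 concentrations in singlicate.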

[7] = biological target: ALK tyrosine kinase receptor (Homo sapiens, UniProt Q9UM73); assay: Inhibition of recombinant ALK assessed as 33Pi incorporation after 60 mins by scintillation counting
Summary of the method: (§3)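 Tyrosine kinases assayed on poly(Glu,Tyr) in 70 mM HEPES-NaOH pH 7.5, 3 mM MgCl2, 3 mM MnCl2, orthovanadate, 1.2 mM DTT, PEG, 1 µM [γ-33P]-ATP; 30 °C for 60 min, then 2% H3PO4 stop, saline wash, 33Pi scintillation. IC50 derived from residual activity at 10 concentrations in singlicate.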

[8] = biological target: NUAK family SNF1-like kinase 1 (Homo sapiens, UniProt O60285); assay: (§4) Inhibition of recombinant ARK5 assessed as 33Pi incorporation after 60 mins by scintillation counting
Summary of the method: (§5)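 Kinase reaction uses RBER-CHKtide as substrate in HEPES-NaOH pH 7.5 (70 mM) with 3 mM each MgCl2 and MnCl2, orthovanadate, 1.2 mM DTT, PEG and 1 µM [γ-33P]-ATP. Run at 30 °C for 60 min, quenched in 2% H3PO4, saline-washed, scintillation-counted. Residual activity at 10 concentrations (singlicate) gives IC50.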

[9] = biological target: Aurora kinase B (Homo sapiens, UniProt Q96GD4); assay: Inhibition of recombinant Aurora-b assessed as 33Pi incorporation after 60 mins by scintillation counting
Summary of the method: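 Substrate tetra(LRRWSLG) with recombinant Aurora-B. Buffer is 70 mM HEPES-NaOH pH 7.5, 3 mM MgCl2, 3 mM MnCl2, orthovanadate, 1.2 mM DTT, PEG, with 1 µM [γ-33P]-ATP. After 60 min at 30 °C, 2% H3PO4 stop, NaCl washes, 33Pi counted. IC50 fitted from 10 singlicate concentrations.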

[10] = biological target: Tyrosine-protein kinase receptor UFO (Homo sapiens, UniProt P30530); assay: (§6) Inhibition of recombinant AXL assessed as 33Pi incorporation after 60 mins by scintillation counting; summary of the method: as §3
[11] = biological target: Focal adhesion kinase 1 (Homo sapiens, UniProt Q05397); assay: Inhibition of recombinant FAK assessed as 33Pi incorporation after 60 mins by scintillation counting; summary of the method: as §3
[12] = biological target: Insulin-like growth factor 1 receptor (Homo sapiens, UniProt P08069); assay: Inhibition of recombinant IGF1-R assessed as 33Pi incorporation after 60 mins by scintillation counting; summary of the method: as §3
[13] = biological target: Dual specificity mitogen-activated protein kinase kinase 1 (Homo sapiens, UniProt Q02750); assay: Inhibition of wild type MEK1 assessed as 33Pi incorporation after 60 mins by scintillation counting
Summary of the method: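 ERK2-KR is the substrate for wild-type MEK1 in 70 mM HEPES-NaOH pH 7.5 containing 3 mM MgCl2, 3 mM MnCl2, orthovanadate, 1.2 mM DTT, PEG and 1 µM [γ-33P]-ATP. Reaction runs 60 min at 30 °C and is stopped with 2% H3PO4; incorporated 33Pi is counted after washing. IC50 comes from 10 concentrations tested once each.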

[14] = biological target: Hepatocyte growth factor receptor (Homo sapiens, UniProt P08581); assay: Inhibition of wild type MET assessed as 33Pi incorporation after 60 mins by scintillation counting
Summary of the method: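 Wild-type MET phosphorylates poly(Ala,Glu,Lys,Tyr) in HEPES-NaOH pH 7.5 (70 mM) with 3 mM MgCl2, 3 mM MnCl2, orthovanadate, 1.2 mM DTT, PEG, 1 µM [γ-33P]-ATP, at 30 °C for 60 min. Stop with 2% H3PO4, wash, scintillation count. IC50 from residual activity at 10 singlicate concentrations.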

[15] = biological target: Serine/threonine-protein kinase Nek2 (Homo sapiens, UniProt P51955); assay: (§7) Inhibition of recombinant NEK2 assessed as 33Pi incorporation after 60 mins by scintillation counting
Summary of the method: (§8)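 NEK2 reaction on RB-CTF substrate. Contains 70 mM HEPES-NaOH pH 7.5, 3 mM MgCl2/MnCl2, orthovanadate, 1.2 mM DTT, PEG and 1 µM [γ-33P]-ATP. Incubation is 30 °C, 60 min, followed by 2% H3PO4 stop, 0.9% NaCl washes and 33Pi scintillation counting. IC50 from 10 concentrations in singlicate.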

[16] = biological target: Serine/threonine-protein kinase Nek6 (Homo sapiens, UniProt Q9HC98); assay: Inhibition of recombinant NEK6 assessed as 33Pi incorporation after 60 mins by scintillation counting; summary of the method: as §2
[17] = biological target: Serine/threonine-protein kinase pim-1 (Homo sapiens, UniProt P11309); assay: Inhibition of recombinant PIM1 assessed as 33Pi incorporation after 60 mins by scintillation counting; summary of the method: as §2
[18] = biological target: Serine/threonine-protein kinase PLK1 (Homo sapiens, UniProt P53350); assay: Inhibition of recombinant PLK1 assessed as 33Pi incorporation after 60 mins by scintillation counting; summary of the method: as §5
[19] = biological target: Serine/threonine-protein kinase N1 (Homo sapiens, UniProt Q16512); assay: Inhibition of recombinant PRK1 assessed as 33Pi incorporation after 60 mins by scintillation counting; summary of the method: as §5
[20] = biological target: Proto-oncogene tyrosine-protein kinase Src (Homo sapiens, UniProt P12931); assay: Inhibition of recombinant SRC assessed as 33Pi incorporation after 60 mins by scintillation counting; summary of the method: as §3
[21] = biological target: Vascular endothelial growth factor receptor 2 (Homo sapiens, UniProt P35968); assay: Inhibition of recombinant VEGF-R2 assessed as 33Pi incorporation after 60 mins by scintillation counting; summary of the method: as §3
[22] = biological target: NUAK family SNF1-like kinase 1 (Homo sapiens) (UniProt O60285); assay: as §4; summary of the method: as §5
[23] = biological target: Tyrosine-protein kinase receptor UFO (Homo sapiens) (UniProt P30530); assay: as §6; summary of the method: as §3
[24] = biological target: Serine/threonine-protein kinase Nek2 (Homo sapiens) (UniProt P51955); assay: as §7; summary of the method: as §8
[25] = Mus musculus, L5178Y, 24 h, read-out: IC50
[26] = Homo sapiens, K562, 24 h, read-out: IC50
[27] = Homo sapiens, A2780, 24 h, read-out: IC50

Chain of Aurora kinase B (Q96GD4 whole entry): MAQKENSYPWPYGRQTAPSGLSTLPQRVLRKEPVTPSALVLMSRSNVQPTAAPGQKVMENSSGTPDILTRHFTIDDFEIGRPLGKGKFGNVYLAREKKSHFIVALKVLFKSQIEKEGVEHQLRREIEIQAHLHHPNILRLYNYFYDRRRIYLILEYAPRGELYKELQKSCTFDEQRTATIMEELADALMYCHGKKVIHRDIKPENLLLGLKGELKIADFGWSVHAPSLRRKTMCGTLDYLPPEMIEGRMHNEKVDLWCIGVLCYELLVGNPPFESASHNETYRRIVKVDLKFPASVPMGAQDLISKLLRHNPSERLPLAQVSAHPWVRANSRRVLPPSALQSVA
Chain of Dual specificity mitogen-activated protein kinase kinase 1 (Q02750 whole entry): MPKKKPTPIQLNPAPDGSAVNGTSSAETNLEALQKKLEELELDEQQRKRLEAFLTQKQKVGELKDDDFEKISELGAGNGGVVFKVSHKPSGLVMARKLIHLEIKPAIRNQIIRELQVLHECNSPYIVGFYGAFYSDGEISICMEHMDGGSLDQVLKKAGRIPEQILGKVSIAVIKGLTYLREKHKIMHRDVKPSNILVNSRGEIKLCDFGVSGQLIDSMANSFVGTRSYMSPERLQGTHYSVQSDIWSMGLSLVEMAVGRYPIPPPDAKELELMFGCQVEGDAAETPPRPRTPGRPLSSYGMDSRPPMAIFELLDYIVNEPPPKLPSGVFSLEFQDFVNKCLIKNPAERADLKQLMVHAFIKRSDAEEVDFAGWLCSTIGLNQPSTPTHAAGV
Chain of Vascular endothelial growth factor receptor 2 (P35968 whole entry): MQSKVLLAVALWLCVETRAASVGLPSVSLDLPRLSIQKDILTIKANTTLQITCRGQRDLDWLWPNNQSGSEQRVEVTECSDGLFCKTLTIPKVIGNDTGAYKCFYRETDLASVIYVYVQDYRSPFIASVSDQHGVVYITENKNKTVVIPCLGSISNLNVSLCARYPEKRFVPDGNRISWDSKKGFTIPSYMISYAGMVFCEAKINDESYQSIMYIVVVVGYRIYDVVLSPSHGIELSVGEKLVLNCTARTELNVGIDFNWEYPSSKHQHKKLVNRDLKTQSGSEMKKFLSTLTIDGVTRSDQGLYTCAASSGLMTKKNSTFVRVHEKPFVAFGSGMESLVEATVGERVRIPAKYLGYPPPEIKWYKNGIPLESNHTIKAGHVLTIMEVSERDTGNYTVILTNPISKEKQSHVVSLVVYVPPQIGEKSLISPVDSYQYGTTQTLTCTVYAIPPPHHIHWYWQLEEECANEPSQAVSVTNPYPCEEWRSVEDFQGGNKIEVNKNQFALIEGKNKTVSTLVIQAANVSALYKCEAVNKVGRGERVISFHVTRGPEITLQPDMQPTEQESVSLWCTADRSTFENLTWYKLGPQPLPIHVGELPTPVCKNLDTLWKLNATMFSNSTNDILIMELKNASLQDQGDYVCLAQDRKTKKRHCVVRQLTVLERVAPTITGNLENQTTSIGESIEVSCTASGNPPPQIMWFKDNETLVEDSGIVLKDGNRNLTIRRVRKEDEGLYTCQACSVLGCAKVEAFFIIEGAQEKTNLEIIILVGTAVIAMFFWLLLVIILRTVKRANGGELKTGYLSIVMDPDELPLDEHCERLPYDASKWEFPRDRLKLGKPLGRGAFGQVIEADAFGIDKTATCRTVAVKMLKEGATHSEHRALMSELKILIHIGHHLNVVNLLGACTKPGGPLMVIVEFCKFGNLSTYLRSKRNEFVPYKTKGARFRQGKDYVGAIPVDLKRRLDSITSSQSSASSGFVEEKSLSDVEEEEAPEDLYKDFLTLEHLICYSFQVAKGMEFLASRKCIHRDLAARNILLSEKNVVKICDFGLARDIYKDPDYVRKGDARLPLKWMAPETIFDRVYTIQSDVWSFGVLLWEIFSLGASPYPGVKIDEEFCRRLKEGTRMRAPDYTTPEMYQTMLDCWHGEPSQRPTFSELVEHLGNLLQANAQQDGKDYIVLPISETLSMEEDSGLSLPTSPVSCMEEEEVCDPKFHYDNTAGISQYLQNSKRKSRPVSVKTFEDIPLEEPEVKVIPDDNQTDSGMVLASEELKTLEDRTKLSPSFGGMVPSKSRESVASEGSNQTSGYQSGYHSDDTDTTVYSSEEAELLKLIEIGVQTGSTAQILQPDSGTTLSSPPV
Chain of Insulin-like growth factor 1 receptor (P08069 31-736 limits assumed): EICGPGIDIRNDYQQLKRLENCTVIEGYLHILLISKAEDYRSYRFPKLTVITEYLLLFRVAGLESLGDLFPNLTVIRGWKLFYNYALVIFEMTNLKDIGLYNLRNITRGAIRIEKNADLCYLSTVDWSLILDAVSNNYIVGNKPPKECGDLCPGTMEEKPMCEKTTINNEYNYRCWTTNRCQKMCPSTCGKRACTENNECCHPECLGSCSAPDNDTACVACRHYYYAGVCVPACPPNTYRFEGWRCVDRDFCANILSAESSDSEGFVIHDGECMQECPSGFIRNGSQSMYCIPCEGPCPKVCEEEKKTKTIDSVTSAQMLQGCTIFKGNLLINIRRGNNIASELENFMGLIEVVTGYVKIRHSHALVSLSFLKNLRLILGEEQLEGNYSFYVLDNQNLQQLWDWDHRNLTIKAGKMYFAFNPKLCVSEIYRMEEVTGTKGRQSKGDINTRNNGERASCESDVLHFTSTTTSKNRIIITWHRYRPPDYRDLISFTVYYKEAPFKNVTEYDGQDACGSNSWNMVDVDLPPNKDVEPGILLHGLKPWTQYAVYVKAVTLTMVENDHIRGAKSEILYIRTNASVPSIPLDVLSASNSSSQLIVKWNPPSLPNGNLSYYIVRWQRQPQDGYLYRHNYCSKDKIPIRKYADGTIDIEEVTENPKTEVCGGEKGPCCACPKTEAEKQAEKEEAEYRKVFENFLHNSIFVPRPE
Chain of Insulin-like growth factor 1 receptor (P08069 741-1367 limits assumed): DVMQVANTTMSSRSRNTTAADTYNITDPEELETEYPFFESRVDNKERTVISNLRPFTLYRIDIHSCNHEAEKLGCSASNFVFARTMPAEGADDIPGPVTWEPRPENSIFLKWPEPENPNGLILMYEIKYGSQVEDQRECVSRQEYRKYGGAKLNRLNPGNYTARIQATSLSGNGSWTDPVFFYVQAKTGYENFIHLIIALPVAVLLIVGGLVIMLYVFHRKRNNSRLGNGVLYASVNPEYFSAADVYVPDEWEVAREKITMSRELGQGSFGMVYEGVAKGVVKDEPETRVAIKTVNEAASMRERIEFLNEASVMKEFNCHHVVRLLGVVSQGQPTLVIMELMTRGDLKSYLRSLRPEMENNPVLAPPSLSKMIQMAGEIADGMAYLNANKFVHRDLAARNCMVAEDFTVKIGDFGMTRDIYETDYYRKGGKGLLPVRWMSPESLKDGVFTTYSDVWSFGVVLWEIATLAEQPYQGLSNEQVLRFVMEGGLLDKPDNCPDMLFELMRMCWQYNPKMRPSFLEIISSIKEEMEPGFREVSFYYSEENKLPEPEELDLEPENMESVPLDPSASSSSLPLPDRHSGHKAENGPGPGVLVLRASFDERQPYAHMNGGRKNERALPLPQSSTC
Chain of Proto-oncogene tyrosine-protein kinase Src (P12931 2-536 limits assumed): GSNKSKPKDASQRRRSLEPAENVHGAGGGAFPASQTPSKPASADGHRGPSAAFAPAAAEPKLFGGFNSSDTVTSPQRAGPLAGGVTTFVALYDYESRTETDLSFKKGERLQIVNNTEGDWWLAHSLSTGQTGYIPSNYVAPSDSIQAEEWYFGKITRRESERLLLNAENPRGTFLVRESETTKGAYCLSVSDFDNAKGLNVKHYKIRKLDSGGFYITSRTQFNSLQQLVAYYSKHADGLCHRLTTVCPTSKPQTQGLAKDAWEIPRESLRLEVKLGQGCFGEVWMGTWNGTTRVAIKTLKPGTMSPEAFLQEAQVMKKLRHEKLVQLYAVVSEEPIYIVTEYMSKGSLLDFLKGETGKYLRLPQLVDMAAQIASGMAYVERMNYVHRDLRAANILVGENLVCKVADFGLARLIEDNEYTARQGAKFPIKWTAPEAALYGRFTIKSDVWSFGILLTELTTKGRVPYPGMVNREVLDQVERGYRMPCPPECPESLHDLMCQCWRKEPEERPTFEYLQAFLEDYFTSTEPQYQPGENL
Chain of Serine/threonine-protein kinase Nek6 (Q9HC98 whole entry): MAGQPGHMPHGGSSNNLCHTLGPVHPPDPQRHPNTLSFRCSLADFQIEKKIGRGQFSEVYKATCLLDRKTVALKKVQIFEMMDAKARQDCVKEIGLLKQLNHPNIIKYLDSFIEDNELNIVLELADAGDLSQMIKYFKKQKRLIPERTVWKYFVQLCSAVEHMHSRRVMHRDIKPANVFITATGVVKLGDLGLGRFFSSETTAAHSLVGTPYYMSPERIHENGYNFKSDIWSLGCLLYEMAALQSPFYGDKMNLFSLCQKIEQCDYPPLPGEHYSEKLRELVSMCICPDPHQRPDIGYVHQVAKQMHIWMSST
Chain of Serine/threonine-protein kinase PLK1 (P53350 whole entry): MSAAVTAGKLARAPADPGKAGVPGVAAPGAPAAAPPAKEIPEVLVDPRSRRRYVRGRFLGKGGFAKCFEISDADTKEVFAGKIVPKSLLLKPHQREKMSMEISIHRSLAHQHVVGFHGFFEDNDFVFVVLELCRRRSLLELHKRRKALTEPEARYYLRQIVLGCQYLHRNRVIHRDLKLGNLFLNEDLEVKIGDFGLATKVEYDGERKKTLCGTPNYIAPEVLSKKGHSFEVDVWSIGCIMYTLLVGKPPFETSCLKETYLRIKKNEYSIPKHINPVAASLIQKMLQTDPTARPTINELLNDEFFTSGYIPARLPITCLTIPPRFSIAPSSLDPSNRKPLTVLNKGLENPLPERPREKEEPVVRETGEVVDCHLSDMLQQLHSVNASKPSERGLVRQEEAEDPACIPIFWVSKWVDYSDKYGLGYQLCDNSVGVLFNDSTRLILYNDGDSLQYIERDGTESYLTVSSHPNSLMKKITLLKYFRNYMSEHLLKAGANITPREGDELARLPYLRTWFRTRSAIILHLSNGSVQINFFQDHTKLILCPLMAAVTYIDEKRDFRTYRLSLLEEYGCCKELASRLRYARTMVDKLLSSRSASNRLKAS

SMILES: C=Cc1c(C)cc2c(c1O)[C@]13C[C@H]1CC[C@@]1(C)C(=O)O[C@H]([C@H]2O)[C@@H]31 [ARTHRININ B]
IC50 ([1]; l5178y): Not Active | IC50 ([2]; k562): Not Active | IC50 ([3]; a2780): Not Active | IC50 ([4]; a2780): Not Active

SMILES: CCN(CC)CCNC(=O)c1c(C)[nH]c(/C=C2\C(=O)Nc3ccc(F)cc32)c1C [SUNITINIB]
IC50 [5]: 0.12 µM

Further lines, with some results ahead:

IC50 ([2]; k562): Not Active | IC50 ([3]; a2780): Not Active | IC50 ([4]; a2780): Not Active
SMILES: C=Cc1c(C)cc(O)c2c1[C@H](O)[C@@H](O)[C@H]1[C@]23C[C@H]3CC[C@@]1(C)C(=O)OC [ARTHRININ D]
IC50 ([1]; l5178y): Not Active

IC50 [2, 26]: 254 µM | IC50 [3, 27]: 68.2 µM | IC50 [4, 27]: 74 µM | IC50 [6]: > 100 µM | IC50 [7]: 41.3 µM | IC50 [8]: 33 µM | IC50 [9]: 3 µM | IC50 [10]: > 100 µM | IC50 [11]: > 100 µM | IC50 [12]: 33.3 µM | IC50 [13]: > 100 µM | IC50 [14]: > 100 µM | IC50 [15]: > 100 µM | IC50 [16]: > 100 µM | IC50 [17]: 0.3 µM | IC50 [18]: 75.7 µM | IC50 [19]: 54.9 µM | IC50 [20]: 35 µM | IC50 [21]: 11.7 µM
SMILES: Cc1cc(O)cc2oc3cc(O)cc(O)c3c(=O)c12 [NORLICHEXANTHONE]
IC50 [1, 25]: 1.16 µM

IC50 [2, 26]: 50.3 µM | IC50 [3, 27]: 41.3 µM | IC50 [4, 27]: 66 µM | inhibition [6]: inactive | inhibition [7]: inactive | inhibition [22]: inactive | inhibition [9]: inactive | inhibition [23]: inactive | inhibition [11]: inactive | inhibition [12]: inactive | inhibition [13]: inactive | inhibition [14]: inactive | inhibition [24]: inactive | inhibition [16]: inactive | inhibition [17]: inactive | inhibition [18]: inactive | inhibition [19]: inactive | inhibition [20]: inactive | inhibition [21]: inactive
SMILES: C=C[C@]1(C)C=C2[C@@H](O)[C@@H]3OC(=O)[C@@]4(C)CC[C@H]5C[C@]5([C@@H]34)[C@@]2(O)C(=O)C1 [MYROCIN D]
IC50 [1, 25]: 2.05 µM | IC50 [5]: 2.6 µM

Reference: ChEMBL document CHEMBL1811781, “Arthrinins A-D: novel diterpenoids and further constituents from the sponge derived fungus Arthrinium sp” (Bioorg Med Chem, 2011)
